Test results taken from article PMC6427047 (Cell chemical biology, 2017).

Tests used:
[1] = system: 8 selected kinases; test: Immunoblot validation of kinase degradation in MOLM-14 cells; format: cell-based, Human; conditions: pretreatment then 4-hour co-treatment with TL12-186
Method in brief: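 MOLM-14 cells were exposed to test compound for 4 h, then lysed. Lysates were cleared by max-speed centrifugation at 4°C for 10 min. Protein was quantified by BCA and normalized. Samples were mixed with LDS sample buffer containing fresh 10% 2-mercaptoethanol and immunoblotted for the target kinases.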

[2] = target: T1, FLT3 (Homo sapiens, UniProt P36888); test: Immunoblot in MOLM-14 cells; format: cell-based
T1 sequence (P36888 610-943 limits assumed): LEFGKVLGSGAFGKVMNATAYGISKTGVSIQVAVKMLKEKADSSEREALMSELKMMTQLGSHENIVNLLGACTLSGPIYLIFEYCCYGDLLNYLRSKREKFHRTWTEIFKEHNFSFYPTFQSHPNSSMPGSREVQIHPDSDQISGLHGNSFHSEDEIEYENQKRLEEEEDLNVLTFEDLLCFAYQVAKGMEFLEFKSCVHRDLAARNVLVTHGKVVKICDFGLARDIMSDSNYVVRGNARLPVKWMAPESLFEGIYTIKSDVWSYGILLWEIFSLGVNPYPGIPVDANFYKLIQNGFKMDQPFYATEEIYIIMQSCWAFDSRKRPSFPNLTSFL

[3] = system: WT and CRBN−/− MOLM-14 and MOLT-4 cells; test: 2-day proliferation assays, WT and CRBN−/− cells; format: cell-based, Human; conditions: CRBN−/− MOLM-14 and MOLT-4, 2-day

SMILES	effect of 4-hour pretreatment on TL12-186-induced kinase degradation [1]	also measured
NS(=O)(=O)OC[C@@H]1C[C@@H](n2ccc3c(N[C@H]4CCc5ccccc54)ncnc32)C[C@@H]1O [MLN4924]	reverse the degradation effect of TL12-186	
CCN(CC)CCCC(C)Nc1ccnc2cc(Cl)ccc12 (centres unmarked) [chloroquine]		rescue of TL12-186-induced FLT3 degradation by autophagy inhibition [2]: cannot significantly rescue the degradation of FLT3
CC(C)C[C@H](NC(=O)[C@H](CCc1ccccc1)NC(=O)CN1CCOCC1)C(=O)N[C@@H](Cc1ccccc1)C(=O)N[C@@H](CC(C)C)C(=O)[C@@]1(C)CO1 [carfilzomib]	reverse the degradation effect of TL12-186	
Nc1cccc2c1C(=O)N(C1CCC(=O)NC1=O)C2=O (centres unmarked) [pomalidomide]	reverse the degradation effect of TL12-186	
CC(C)S(=O)(=O)c1ccccc1Nc1nc(Nc2ccc(N3CCC(N4CCN(C)CC4)CC3)cc2)ncc1Cl [TL13-87]		inhibition of cellular proliferation in CRBN−/− cells [3]: more potent inhibition of cellular proliferation relative to the degrader molecules
